Results from different studies.
Compare with care: the assays were run in different laboratories.
Observed: metabolic stability
Species: human
Sample: liver microsomes

SMILES | setting | microsomal CLint [µL/min/mg]
Cc1cnnc(Nc2ccnc3ccc(-c4ccc(S(=O)(=O)N5CCOCC5)cc4)cc23)c1 | – | 126
COc1cc2[nH]c(C)c(-c3ccoc3)c(=O)c2cc1Cl | 1 µM | 93
CCn1cnc2c(N3CCC(c4ccccn4)C3)nc(-c3ccccn3)nc21 (stereo not shown) | – | 42
COc1cc2[nH]c(C)c(-c3cc4ccccc4o3)c(=O)c2cc1Cl | 1 µM | 29
O=S(=O)(c1ccc(-c2ccc3nccc(Nc4cncs4)c3c2)cc1)N1CCOCC1 | – | 29.5
c1ccc(-c2nc(N3CCOCC3)c3ccccc3n2)nc1 | – | 58
COc1ccc(Nc2ccnc3ccc(-c4ccc(S(=O)(=O)N5CCOCC5)cc4)cc23)cc1Cl | – | 102
Fc1ccc(N(CC2CC2)c2c(-c3ccccn3)nc3ccccn23)cc1 | 3 µM, pH 7.4 | 110
COc1cc2[nH]c(C)c(-c3ccc(C(C)C)cc3)c(=O)c2cc1Cl | 1 µM | 34
CCn1ncc2c(N3CCC(c4ccccn4)C3)nc(-c3ccccn3)nc21 (stereo not shown) | – | < 1
Fc1ccc(Nc2c(-c3cccc(F)n3)nc3ccccn23)cc1 | 3 µM, pH 7.4 | 130
Cc1cc(Nc2ccc(S(F)(F)(F)(F)F)cc2)n2ccnc2n1 | – | 7.1
C[C@H](C(=O)NC1Cc2ccccc2C1)c1ccc(F)cc1 | 1 µM, 1 h | 120
COc1cc(OC)cc(-c2c(-c3ccccn3)nc3n2CCC3)c1 | 3 µM, pH 7.4 | 53
O=C(N[C@H](Cc1ccccc1)C(=O)Nc1ccccc1N1CCS(=O)(=O)CC1)c1ccccc1F | 2 µM, 40 min, pH 7.4 | 1110
COc1cc2[nH]c(C)c(-c3ccc(C(F)(F)F)cc3)c(=O)c2cc1Cl | 1 µM | < 7
O=S(=O)(c1ccc(-c2ccc3nccc(Nc4ncc(Cl)cn4)c3c2)cc1)N1CCOCC1 | – | 113
COc1ccc2nc(-c3cc(N(C)C)ccn3)c(Nc3ccc(F)cc3)n2c1 | 3 µM, pH 7.4 | 120
C[C@H](C(=O)NC1Cc2ccccc2C1)c1ccccc1 | 1 µM, 1 h | 15
Fc1ccc(Nc2c(-c3cc(Cl)ccn3)nc3ccccn23)cc1 | 3 µM, pH 7.4 | 160
O=S(=O)(c1ccc(-c2ccc3nccc(Nc4cnccn4)c3c2)cc1)N1CCOCC1 | – | 115
COc1cc2[nH]c(C)c(-c3ccc(CO)cc3)c(=O)c2cc1Cl | 1 µM | < 7
O=S(=O)(c1ccc(-c2ccc3nccc(Nc4cccnc4)c3c2)cc1)N1CCOCC1 | – | 86.3

SMILES | setting | microsomal CLint [µL/min/mg]
COc1ccc(CNc2c(CO)cnc3c(C4CC4)cc(C#N)cc23)cc1Cl | – | 80
CCOC(=O)c1c(-c2cc(F)cc(OC)c2)[nH]c2cc(OC)c(F)cc2c1=O | 19.8 µM, pH 7.4 | 50
Cc1noc(C)c1Nc1ccnc2ccc(-c3ccc(S(=O)(=O)N4CCOCC4)cc3)cc12 | – | 78.2
O=c1[nH]c(=S)n(Cc2ccc(Cl)cc2CNCC(F)(F)F)c2cc[nH]c12 | – | 8.2
O=C(O)C1CCN(c2nc(-c3ccccn3)nc3ccccc23)C1 (stereo not shown) | – | 9
Cc1cc(Nc2ccc(C(F)(F)F)cc2)n2nc(C(C)(F)F)nc2n1 | 1 µM, pH 7.4 | < 6
Cc1cccnc1CNc1nc(-c2ccccn2)nc2ccccc12 | – | 64
CCC(F)(F)c1nc2nc(C)cc(Nc3ccc(S(F)(F)(F)(F)F)cc3)n2n1 | 1 µM, pH 7.4 | < 6
COc1cc2[nH]c(C)c(-c3ccc(COc4ccccc4)cc3)c(=O)c2cc1Cl | 1 µM | 22
CC(C)CCN(c1ccc(F)cc1)c1c(-c2ccccn2)nc2ccccn12 | 3 µM, pH 7.4 | 110
Cn1ccnc1CNc1nc(-c2ccccn2)nc2ccccc12 | – | 24
O=C(Nc1ccnc(C(F)(F)F)c1)Nc1cccc2c1OC(F)(F)O2 | – | 14
CCn1nccc1Nc1ccnc2ccc(-c3ccc(S(=O)(=O)N4CCOCC4)cc3)cc12 | – | 134
N#CC1CCN(c2nc(-c3ccccn3)nc3ccccc23)C1 (stereo not shown) | – | 45
O=C(Nc1ccc2c(c1)B(O)OC2)Nc1ccc(F)c(C(F)(F)F)c1 | – | 13
N#CC1CCN(c2nc(-c3ccccn3)nc3ccccc23)CC1 | – | 45
COc1cc2[nH]c(C)c(-c3ccc(C)cc3)c(=O)c2cc1Cl | 1 µM | 21
CC(C)(C)[Si](C)(C)OCCCN(c1ccc(F)cc1)c1c(-c2ccccn2)nc2ccccn12 | 3 µM, pH 7.4 | > 300
CCN(CC)CCNC(=O)c1c(C)[nH]c(/C=C2\C(=O)Nc3ccc(F)cc32)c1C | 1 µM, pH 7.4 | 19
COc1cc2[nH]c(C)c(-c3c(C)noc3C)c(=O)c2cc1Cl | 1 µM | < 7
CCC(F)(F)c1nc2nc(C)cc(Nc3ccc(C(F)(F)F)cc3)n2n1 | 1 µM, pH 7.4 | < 6
COc1cccnc1-c1nc2ccccn2c1Nc1ccc(F)cc1 | 3 µM, pH 7.4 | 19
CS(=O)(=O)c1ccc(-c2cnc(N)c(-c3ccc(C(F)(F)F)nc3)c2)cc1 | 1 µM | < 11.6
